Structures are written as SMILES. The source made the active and inactive calls. Unless noted, the rule behind the calls is not given here.

The results in this text go back to ChEMBL document CHEMBL4346727, “Synthesis and pharmacological evaluation of novel N-Mannich bases derived from 5,5-diphenyl and 5,5-di(propan-2-yl)imidazolidine-2,4-dione core” (Bioorg Med Chem Lett, 2019).

Data set [1] is described as follows: Neurotoxicity in Sprague-Dawley rat at 30 mg/kg, po measured after 2 hr by rotarod test. It counts as toxicity, organism-based. The following applies: in vivo. The gist of the method:
(§1)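 Rats given one oral dose of 30 mg/kg and tested on the rotarod at 0.25, 0.5, 1, 2, 4 and 6 h.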
A general note: The rotarod test checks motor coordination on a turning rod.

A short description of data set [2]: Neurotoxicity in Sprague-Dawley rat at 30 mg/kg, po measured after 1 hr by rotarod test. The format is toxicity, organism-based. The note with it: in vivo. A digest of the protocol:
as §1

Data set [3] in a line: Neurotoxicity in Sprague-Dawley rat at 30 mg/kg, po measured after 30 mins by rotarod test. It counts as toxicity, organism-based. The note with it: in vivo, 0.5 h. The gist of the method: as §1
In data set [4] the test system is Rattus norvegicus. In words: Anticonvulsant activity in Sprague-Dawley rat assessed as protection against 150 mA current-induced seizure at 30 mg/kg, po measured after 1 hr by maximal electroshock seizure test. The format is functional, organism-based. A digest of the protocol: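 Rats received 30 mg/kg orally and were given maximal electroshock at 0.25, 0.5, 1, 2, 4 and 6 h. Read-out is the number of rats protected out of four.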
Background: The maximal electroshock test induces tonic seizures with an electrical stimulus.

The test system of data set [5] is Mus musculus. Briefly: Anticonvulsant activity in CD1 mouse assessed as protection against subcutaneous pentylenetetrazole-induced seizures at 300 mg/kg, ip and measured after 0.5 hrs. It counts as functional, organism-based. The gist of the method:
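Mice were screened after intraperitoneal doses of 30, 100 and 300 mg/kg in the maximal electroshock and subcutaneous pentylenetetrazole tests, examined at 0.5 and 4 h. The value recorded is the minimum dose showing activity. No activity up to 300 mg/kg is scored as absent.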

Data set [6] deals with Mus musculus. Briefly: Anticonvulsant activity in ip dosed CD1 mouse assessed as time to peak effect on protection against 50 mA current-induced seizures. The format is functional. A digest of the protocol:
(§2)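 Median effective doses were quantified in the maximal electroshock, subcutaneous pentylenetetrazole and 6 Hz tests after intraperitoneal dosing in mice or oral dosing in rats, at the time of peak effect. ED50 values are reported with ranges in parentheses.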

Data set [7] concerns Mus musculus. In words: Anticonvulsant activity in ip dosed CD1 mouse assessed as protection against 50 mA current-induced seizures. The format is functional. A digest of the protocol:
as §2

For data set [8], the system named is Mus musculus. In words: Anticonvulsant activity in ip dosed CD1 mouse assessed as protection against subcutaneous pentylenetetrazole-induced seizures. It counts as functional. The gist of the method: as §2
Data set [9] has as its system Rattus norvegicus. Briefly: Anticonvulsant activity in po dosed Sprague-Dawley rat assessed as protection against subcutaneous pentylenetetrazole-induced seizures. It counts as functional.
In data set [10] the test system is Mus musculus. In words: Anticonvulsant activity in ip dosed CD1 mouse assessed as protection against 32 mA current-induced seizure by 6 Hz psychomotor seizure test. It counts as functional. The gist of the method:
as §2

A short description of data set [11]: Neurotoxicity in po dosed Sprague-Dawley rat model by rotarod test. It counts as toxicity, organism-based. The following applies: in vivo. The gist of the method:
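Rats dosed orally; neurotoxicity scored on the rotarod. Screening used a fixed 30 mg/kg, with animals checked at 0.25, 0.5, 1, 2, 4 and 6 h; the reading is the number of four rats showing neurotoxicity. In quantitative runs, a median toxic dose (TD50, mg/kg) was determined after oral dosing at the time of peak effect.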

Data set [12] is described as follows: Protection index, ratio of TD50 for neurotoxicity in po dosed Sprague-Dawley rat by rotarod test to ED50 for anticonvulsant activity in po dosed Sprague-Dawley rat by maximal electroshock seizure test. It counts as toxicity, organism-based. The following applies: in vivo, read-out: Ratio TD50/ED50.
Data set [13] can be described thus: Protection index, ratio of TD50 for neurotoxicity in ip dosed CD1 mouse by rotarod test to ED50 for anticonvulsant activity in CD1 mouse by 6 Hz psychomotor seizure test. The note with it: in vivo, read-out: Ratio TD50/ED50. It counts as toxicity, organism-based.
Data set [14] has as its system Mus musculus. Briefly: Potency index, ratio of phenytoin ED50 to compound ED50 for anticonvulsant activity in ip dosed CD1 mouse by 6 Hz psychomotor seizure test. The format is functional.
A short description of data set [15]: Neurotoxicity in CD1 mouse at 50 mg/kg, ip measured after 2 hrs by rotarod test. The following applies: in vivo.
The nature of data set [16]: Neurotoxicity in CD1 mouse at 25 mg/kg, ip measured after 4 hrs by rotarod test. The following applies: in vivo.
The nature of data set [17]: Neurotoxicity in CD1 mouse at 50 mg/kg, ip measured after 15 mins by rotarod test. The following applies: in vivo, 0.25 h.
Data set [18] is described as follows: Neurotoxicity in CD1 mouse at 25 mg/kg, ip measured after 30 mins by rotarod test. The note with it: in vivo, 0.5 h.
Data set [19] deals with Mus musculus. Briefly: Anticonvulsant activity in CD1 mouse assessed as protection against 32 mA current-induced seizure at 100 mg/kg, ip measured after 1 hr by 6 Hz psychomotor seizure test.
The test system of data set [20] is Mus musculus. In words: Anticonvulsant activity in CD1 mouse assessed as protection against 32 mA current-induced seizure at 50 mg/kg, ip measured after 15 mins by 6 Hz psychomotor seizure test.
The test system of data set [21] is Mus musculus. Briefly: Anticonvulsant activity in CD1 mouse assessed as protection against 32 mA current-induced seizure at 50 mg/kg, ip measured after 30 mins by 6 Hz psychomotor seizure test.
Data set [22] concerns Mus musculus. In words: Anticonvulsant activity in CD1 mouse assessed as protection against 32 mA current-induced seizure at 100 mg/kg, ip measured after 30 mins by 6 Hz psychomotor seizure test.

Broadly, the ED50 is the dose at which the effect has come halfway, by size or by number of responders. As a reminder, the TD50 is the 50% point of the dose-response relation for the toxic effect studied. The low end stands for greater toxicity, the high end for lower toxicity. Consider `CN1CCN(CN2C(=O)NC(c3ccccc3)(c3ccccc3)C2=O)CC1`, for which the Activity entry in data set [1], in data set [2], in [3], in data set [15], in data set [16] and in [17] was “Non-Toxic” in each case. For the same compound, in data set [18], the Activity result is “Non-Toxic”. The outcome in data set [4], in data set [19], in [20], in data set [21] and in [22] was Active. The MED result in [5] was “inactive”. In addition, the Time in data set [6] worked out at 4 h. For the same compound, the ED50 in data set [7] was 11.1 mg/kg; in data set [8] it was over 80 mg/kg; in data set [9], over 250 mg/kg; in data set [10], 12.2 mg/kg. Also, the TD50 in data set [11] was over 500 mg/kg. Further, the selectivity ratio in [12] was over 13; in data set [13], 6.19. In [14], the “Ratio ED50” value was determined as 5.
